Screening results from PubChem.
Pemphigus Ab inh = inhibitors of pemphigus antibody binding to human desmoglein-3; DSG3-coupled beads, scFv-anti-DSG3-GFP binding, flow cytometry; stronger effect = lower value; actives 0.48% (n = 310,000); P32926; AID 588358; binding (percent of control), % at 10 µM;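 active means binding more than 3 SD below its plate's average and above zero; inconclusive means below that plate limit but binding exactly zero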;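 further: hits lower antibody fragment binding to DSG3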
Target sequence (P32926 whole entry, looked up, the tested form may be a part): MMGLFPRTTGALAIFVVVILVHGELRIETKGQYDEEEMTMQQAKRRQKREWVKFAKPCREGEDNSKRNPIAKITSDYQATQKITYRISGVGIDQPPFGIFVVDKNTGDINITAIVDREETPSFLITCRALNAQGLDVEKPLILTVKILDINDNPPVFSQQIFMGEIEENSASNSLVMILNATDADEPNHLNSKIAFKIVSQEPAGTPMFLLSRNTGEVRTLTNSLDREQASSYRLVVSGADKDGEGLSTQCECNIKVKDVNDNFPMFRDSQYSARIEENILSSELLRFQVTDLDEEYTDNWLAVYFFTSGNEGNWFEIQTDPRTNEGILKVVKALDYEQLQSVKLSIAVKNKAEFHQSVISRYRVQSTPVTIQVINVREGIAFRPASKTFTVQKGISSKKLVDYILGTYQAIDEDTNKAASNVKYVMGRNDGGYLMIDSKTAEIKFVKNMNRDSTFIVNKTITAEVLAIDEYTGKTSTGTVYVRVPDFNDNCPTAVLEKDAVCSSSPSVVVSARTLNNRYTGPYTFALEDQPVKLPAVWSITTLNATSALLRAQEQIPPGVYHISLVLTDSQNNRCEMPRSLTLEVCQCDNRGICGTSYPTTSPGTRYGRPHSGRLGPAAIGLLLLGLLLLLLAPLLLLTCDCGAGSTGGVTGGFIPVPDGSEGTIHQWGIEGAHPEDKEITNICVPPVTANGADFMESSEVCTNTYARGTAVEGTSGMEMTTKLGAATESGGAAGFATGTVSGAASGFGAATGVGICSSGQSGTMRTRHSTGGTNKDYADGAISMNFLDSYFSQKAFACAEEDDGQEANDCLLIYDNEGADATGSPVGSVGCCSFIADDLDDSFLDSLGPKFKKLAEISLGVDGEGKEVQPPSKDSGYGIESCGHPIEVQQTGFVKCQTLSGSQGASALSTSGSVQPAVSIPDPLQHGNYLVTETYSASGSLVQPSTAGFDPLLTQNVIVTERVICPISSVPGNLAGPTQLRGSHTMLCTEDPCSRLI
NALP1 inh = blocks the NALP1 inflammasome reconstituted in yeast | S. cerevisiae NALP1/ASC/caspase-1 growth, X-gal OD620, 72 h | inhibition, % at 10 µM | actives 0.61% (n = 280,000); in the data active means inhibition mostly above about 24%, no sharp cut-off; inactive means mostly below about 32%
Arr AP2 block = blocks beta-arrestin peptide binding to AP2 adaptin; FITC-arrestin peptide / GST-AP2 beads, flow cytometry; AP2 beta2 appendage carries R879A mutation; inhibition, % at 10 µM; actives 0.31% (n = 340,000); AID 504490;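 active means inhibition above a set limit, near 3 SD of compounds lacking own fluorescence, cut at about 54% in these data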;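 further: plate controls were DMSO wells for no effect and 5 µM unlabelled arrestin peptide for full effect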
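test system = AP2 appendage R879A on GSH beads | buffer or medium = PBS plus Tween 20 (0.05%) and BSA (0.1%) | incubation = 12 min plus 1 h, RT | detection = bead flow cytometry, FITC channel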
NLRP3 yeast inh = NALP3 inhibition in yeast. Yeast reconstituted NLRP3/ASC/caspase-1, beta-gal luminescence, 24 h. inhibition, % at 10 µM. actives 0.39% (n = 330,000). AID 2825;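 active means inhibition of 50% or more; inactive means inhibition below 50%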;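 further: plate controls were induced DMSO wells for no effect and uninduced yeast grown without galactose for full effect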
PolyA inhibitor = inhibitors of polyadenylation in S. cerevisiae; S. cerevisiae SKY197-pL101 polyadenylation reporter, beta-gal luminescence; efflux-impaired pdr1/pdr3 knockout yeast; score 100 = 6 SD above DMSO; AID 1875; activity score, % at 12 µM; actives 0.02% (n = 300,000);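 active means lowest replicate activity score at least 50, where 100 means six control SD above control mean; inconclusive means lowest score under 50 but half or more replicates reach 50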;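 further: yeast exposed to compound for 9 h at 30 °C; higher score means more reporter readthrough which indicates perturbed polyadenylation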
ALR inh = blocks human ALR sulfhydryl oxidase activity | P55789 | actives 3.8% (n = 290,000) | AID 485317 | purified ALR, DTT oxidation, H2O2 HRP-luminol luminescence | inhibition, % (concentration not given with the values);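 active means mean replicate inhibition above about 79%, with every replicate also reaching it, limit read from the data; inconclusive means only one of the two criteria met; inactive means mean below limit and not every replicate reaching it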
An asterisk follows results filed as active; ? = inconclusive; . = no result given. In the library only some 4.6% were active in any assay of this set; here they are far more common.

SMILES	Pemphigus Ab inh	NALP1 inh	Arr AP2 block	NLRP3 yeast inh	PolyA inhibitor	ALR inh
N#C/C(C(N)=O)=C1/SC=C(c2ccccc2)N1c1ccccc1	104	37*	10	11	0	-3
O=C(COc1ccccc1)N1CCN=C1SCc1cccnc1	107	9	5	3	18	100*
O=C(NC(O)C(=O)c1ccccc1)c1cccs1 (stereo not given)	105	20	-1	10	16	91*
CCC(C(=O)Nc1ccccc1N1CCCC1)c1ccccc1 (stereo not given)	.	8	20	17	-1	98*
Cc1ccc2c(C)c(C(=O)N3CCCC(C(N)=O)C3)oc2c1C (stereo not given)	108	-15	-8	11	1	.
COc1cccc(NC(=O)CN(C)C(=O)c2cc(-c3ccc(C)o3)nc3ccccc23)c1	102	.	8	13	.	-1
COc1ccc(Cl)cc1NC(=O)CSc1nnc(C2CC2)n1N	112	.	0	7	.	.
CC(=O)Nc1ccc(N2C(=O)CSC2c2ccccc2[N+](=O)[O-])cc1 (stereo not given)	102	-5	48	-2	-4	98*
COc1ccc(CC(=O)N2CCN=C2SCc2ccc([N+](=O)[O-])cc2)cc1	101	-15	31	-1	4	99*
